# Test results reported in ChEMBL document CHEMBL1131493, “Inhibitors of farnesyl protein transferase. 4-Amido, 4-carbamoyl, and 4-carboxamido derivatives of 1-(8-chloro-6,11-dihydro-5H-benzo[5,6]- cyclohepta[1,2-b]pyridin-11-yl)piperazine and 1-(3-bromo-8-chloro-6,11- dihydro-5H-benzo[5,6]cyclohepta[1,2-b]pyridin-11-yl)piperazine” (J Med Chem, 1998).
# Legend:
# [1] = biological target: T1, Protein farnesyltransferase (Homo sapiens, UniProt P49354+P49356); test: In vitro inhibition of farnesyltransferase farnesylation of H-ras at […]
# [2] = In vivo antitumor efficacy in cynomolgus monkeys by injecting a dose of 5 mg/kg, as HCl salt in saline solution, intravenously and the total drug exposure was determined (0-8 hr); assay type: ADME, organism-based, Macaca fascicularis; parameters: time < 8 hr, dose 5 mg/kg, route intravenous; settings: cynomolgus monkey, iv
# Summary of the method: (§1)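 Cynomolgus monkeys; hydrochloride salt in saline iv, or compound given po (as hydrochloride, as micronized free base in corn oil, or as hydrochloride in 0.4% methyl cellulose, depending on compound).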
# [3] = In vivo antitumor efficacy in cynomolgus monkeys by injecting a dose of 5 mg/kg, as HCl salt in saline solution, perorally and the total drug exposure was determined (0-8 hr); assay type: ADME, organism-based, Macaca fascicularis; parameters: time < 8 hr, dose 5 mg/kg, route oral; settings: cynomolgus monkey, po
# Summary of the method: as §1
# [4] = In vivo antitumor efficacy in nude mice by injecting a dose of 25 mg/kg, as HCl salt in saline solution, iv and the total drug exposure was determined. (0-24hr); assay type: ADME, organism-based; parameters: time < 24 hr, dose 25 mg/kg, route intravenous; settings: mouse
# [5] = In vivo antitumor efficacy in nude mice by injecting a dose of 25 mg/kg, as HCl salt in saline solution, perorally and the total drug exposure was determined (0-24hr); assay type: ADME, organism-based; parameters: time < 24 hr, dose 25 mg/kg, route oral; settings: mouse, po
# [6] = In vivo antitumor efficacy in nude mice by injecting a dose of 25 mg/kg, micronized free base in 20% HPbetaCD, perorally and the total drug exposure was determined (0-24hr); assay type: ADME, organism-based; parameters: time < 24 hr, dose 25 mg/kg, route oral; settings: mouse, po
# [7] = In vivo antitumor efficacy in cynomolgus monkeys by injecting a dose of 10 mg/kg, as HCl salt in saline solution, perorally and the total drug exposure was determined (0-8 hr); assay type: ADME, organism-based, Macaca fascicularis; parameters: time < 8 hr, dose 10 mg/kg, route oral; settings: cynomolgus monkey, po
# Summary of the method: (§2)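 Serum pharmacokinetics in nude mice or cynomolgus monkeys after oral (po) or iv dosing. Compounds were given as hydrochloride salts in 20% HPβCD unless otherwise noted. Other formulations were the hydrochloride salt in saline, the micronized free base in 20% HPβCD or corn oil (po) with saline for iv, or the hydrochloride salt in 0.4% methyl cellulose (po).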
# [8] = Bioavailability in cynomolgus monkey (dose 5 mg/kg i.v.); assay type: ADME, organism-based, Macaca fascicularis; settings: in vivo, iv
# Summary of the method: as §2
# [9] = Oral bioavailability in mouse (nude) (dose 25 mg/kg i.v.); assay type: ADME, organism-based; settings: in vivo
# [10] = In vivo antitumor efficacy in nude mice by injecting a dose of 25 mg/kg, micronized free base in 20% HPbetaCD, iv and the total drug exposure was determined. (0-24hr); assay type: ADME, organism-based; parameters: time < 24 hr, dose 25 mg/kg, route intravenous; settings: mouse
# [11] = (§3) Maximal plasma concentration in nude mice after 25 mg/kg oral dose; assay type: ADME, organism-based; parameters: dose 25 mg/kg, route oral; settings: mouse
# [12] = as §3; assay type: ADME, organism-based; parameters: dose 25 mg/kg, route oral; settings: mouse; remark: listed apart in the source
# [13] = In vivo antitumor efficacy in cynomolgus monkeys by injecting a dose of 10 mg/kg, as HCl salt in saline solution, perorally and the maximum drug concentration was determined; assay type: ADME, organism-based, Macaca fascicularis; parameters: dose 10 mg/kg, route oral; settings: cynomolgus monkey, po
# Summary of the method: as §1
# [14] = In vivo antitumor efficacy in cynomolgus monkeys by injecting a dose of 5 mg/kg, as HCl salt in saline solution, perorally and the maximum drug concentration was determined; assay type: ADME, organism-based, Macaca fascicularis; parameters: dose 5 mg/kg, route oral; settings: cynomolgus monkey, po
# Summary of the method: as §1
# Cynomolgus monkey [15] = test: In vivo antitumor efficacy in cynomolgus monkeys by injecting a dose of 10 mg/kg, as HCl salt in saline solution, perorally and the duration of action was reported; assay type: ADME, organism-based, Macaca fascicularis; parameters: dose 10 mg/kg, route oral; settings: po
# Summary of the method: as §1
# Mus musculus [16] = test: In vivo antitumor efficacy in nude mice by injecting a dose of 25 mg/kg, as HCl salt in saline solution, perorally and the duration of action was reported; assay type: ADME, organism-based; parameters: dose 25 mg/kg, route oral; settings: po
# [17] = In vivo antitumor efficacy in nude mice by injecting a dose of 25 mg/kg, micronized free base in 20% HPbetaCD, iv and the serum half-life was determined; assay type: ADME, organism-based; parameters: dose 25 mg/kg, route intravenous; settings: mouse
# [18] = In vivo antitumor efficacy in cynomolgus monkeys by injecting a dose of 5 mg/kg, as HCl salt in saline solution, iv and the serum half-life was determined; assay type: ADME, organism-based, Macaca fascicularis; parameters: dose 5 mg/kg, route intravenous; settings: cynomolgus monkey
# Summary of the method: as §1
# [19] = In vivo antitumor efficacy in nude mice by injecting a dose of 25 mg/kg, as HCl salt in saline solution, iv and the serum half-life was determined; assay type: ADME, organism-based; parameters: dose 25 mg/kg, route intravenous; settings: mouse
# [20] = biological target: geranylgeranyltransferase type-I (Rattus norvegicus, UniProt P53610+Q04631); test: Inhibition of rat Geranylgeranyl transferase (GGPT); assay type: protein-complex assay
# [21] = Oral bioavailability in nude mice; assay type: ADME, organism-based; settings: mouse, in vivo, read-out: Bioavailabiility
# [22] = (§4) In vivo antitumor efficacy in nude mice 0-24 hr after peroral dose of 25 mg/kg expressed as Area under the curve; assay type: ADME, organism-based; parameters: time < 24 hr, dose 25 mg/kg, route oral; settings: nude, mouse, po
# Summary of the method: as §2
# Mus musculus [23] = test: as §4; assay type: ADME, organism-based; parameters: time < 24 hr, dose 25 mg/kg, route oral; settings: po, 24 h
# Summary of the method: as §2
# [24] = In vivo antitumor efficacy in cynomolgus monkeys 0-8 hours after peroral dose of 25 mg/kg expressed as Area under the curve; assay type: ADME, organism-based, Macaca fascicularis; parameters: time < 8 hr, dose 25 mg/kg, route oral; settings: cynomolgus monkey, po
# Summary of the method: as §2
# [25] = Oral bioavailability in mouse (nude) (dose of 25 mg/kg); assay type: ADME, organism-based; settings: in vivo
# Summary of the method: as §2
# [26] = In vivo antitumor efficacy expressed as maximum plasma concentration after a peroral dose of 10 mg/kg in cynomolgus monkeys; assay type: ADME, organism-based, Macaca fascicularis; parameters: dose 10 mg/kg, route oral; settings: cynomolgus monkey, po
# Summary of the method: as §2
# [27] = as §3; assay type: ADME, organism-based; parameters: dose 25 mg/kg, route oral; settings: mouse; remark: listed apart in the source
# Summary of the method: as §2
# Cynomolgus monkey [28] = test: In vivo antitumor efficacy after peroral dose of 25 mg/kg in cynomolgus monkeys expressed as duration for which compound was present above IC50; assay type: ADME, organism-based, Macaca fascicularis; parameters: dose 25 mg/kg, route oral; settings: po
# Summary of the method: as §2
# Mus musculus [29] = test: In vivo antitumor efficacy after peroral dose of 25 mg/kg in mice expressed as duration for which compound was present above IC50; assay type: ADME, organism-based; parameters: dose 25 mg/kg, route oral; settings: po
# Summary of the method: as §2
# [30] = In vivo antitumor efficacy in nude mice by injecting a dose of 25 mg/kg iv and serum half-life was determined; assay type: ADME, organism-based; parameters: dose 25 mg/kg, route intravenous; settings: mouse
# Summary of the method: as §2
# [31] = In vivo antitumor efficacy in nude mice 0-24 hr after intravenous dose of 25 mg/kg expressed as Area under the curve; assay type: ADME, organism-based; parameters: time < 24 hr, dose 25 mg/kg, route intravenous; settings: mouse
# Summary of the method: as §2
# [32] = In vivo antitumor efficacy in nude mice 0-24 hr after iperoral dose of 25 mg/kg expressed as Area under the curve; assay type: ADME, organism-based; parameters: time < 24 hr, dose 25 mg/kg; settings: mouse, po
# Summary of the method: as §2
# [33] = In vivo antitumor efficacy after peroral dose of 25 mg/kg expressed as duration for which compound was present above IC50; assay type: ADME, organism-based; parameters: dose 25 mg/kg, route oral; settings: po
# Summary of the method: as §2
# [34] = biological target: T1, Protein farnesyltransferase; test: In vitro inhibition of farnesyltransferase farnesylation of the H-ras oncogene; assay type: protein-complex assay
# [35] = Maximal plasma concentration in cynomolgus monkeys after 10 mg/kg oral dose; assay type: ADME, organism-based, Macaca fascicularis; parameters: dose 10 mg/kg, route oral; settings: cynomolgus monkey, plasma
# Summary of the method: as §2
# Cynomolgus monkey [36] = test: In vivo antitumor efficacy after peroral dose of 10 mg/kg in cynomolgus monkeys expressed as duration for which compound was present above IC50; assay type: ADME, organism-based, Macaca fascicularis; parameters: dose 10 mg/kg, route oral; settings: po
# Summary of the method: as §2
# [37] = biological target: T1, Protein farnesyltransferase; test: Inhibition of Farnesyltransferase from Ras-CVLS or Ras-CVLL in Cos-7 monkey kidney cells; assay type: cell-based, Chlorocebus aethiops
structure (smiles),measurement,setting,value
CN(C(=O)N1CCN(C2c3ccc(Cl)cc3CCc3cccnc32)CC1)c1ccncc1 (configuration not stated),inhibition,[1],0%
NC(=O)N1CCC(CC(=O)N2CCN(C3c4ccc(Cl)cc4CCc4cc(Br)cnc43)CC2)CC1 (configuration not stated),AUC at 8 h,[2],12300 ng·h/mL
same,AUC at 8 h,[3],4270 ng·h/mL
same,AUC at 24 h,[4],33900 ng·h/mL
same,AUC at 24 h,[5],70800 ng·h/mL
same,AUC at 24 h,[6],55200 ng·h/mL
same,AUC at 8 h,[7],12700 ng·h/mL
same,bioavailability,[8],35%
same,bioavailability,[9],100%
same,AUC at 24 h,[10],57200 ng·h/mL
same,Cmax,[11],38.8 µM
same,Cmax,[12],71.1 µM
same,Cmax,[13],2 µM
same,Cmax,[14],0.5 µM
same,Time above IC50,Cynomolgus monkey [15],24 h
same,Time above IC50,Mus musculus [16],8 h
same,half-life,[17],1.5 h
same,half-life,[18],2.4 h
same,half-life,[19],1.2 h
same,IC50,[20],> 35000 nM
same,bioavailability,[21],96.6%
O=C(Cc1cc[n+]([O-])cc1)N1CCN([C@H]2c3ccc(Cl)cc3CCc3cc(Br)cnc32)CC1,AUC at 24 h,[22],26100 ng·h/mL
same,AUC,Mus musculus [23],35300 ng·h/mL
same,AUC at 8 h,[24],58100 ng·h/mL
same,bioavailability,[25],100%
same,Cmax,[26],8 µM
same,Cmax,[27],24.6 µM
same,Time above IC50,Cynomolgus monkey [28],24 h
same,Time above IC50,Mus musculus [29],7 h
same,half-life,[30],1.9 h
same,IC50,[20],> 76000 nM
O=C(Cc1cc[n+]([O-])cc1)N1CCN([C@@H]2c3ccc(Cl)cc3CCc3cccnc32)CC1,AUC at 24 h,[31],11300 ng·h/mL
same,AUC at 24 h,[32],6000 ng·h/mL
same,bioavailability,[25],53%
same,Cmax,[27],3 µM
same,Time above IC50,[33],2 h
same,half-life,[19],1.1 h
same,IC50,[34],1200 nM
O=C(Cc1cc[n+]([O-])cc1)N1CCN(C2c3ccc(Cl)cc3C=Cc3cc(Br)cnc32)CC1 (configuration not stated),AUC at 24 h,[31],11700 ng·h/mL
same,Cmax,[35],1.9 µM
same,Time above IC50,Cynomolgus monkey [36],31 h
same,IC50,[37],350 nM
